Drawing on ChEMBL document CHEMBL1135409, “Structure-activity relationships of a novel class of endothelin-A receptor antagonists and discovery of potent and selective receptor antagonist, 2-(benzo[1,3]dioxol-5-yl)-6-isopropyloxy-4-(4-methoxyphenyl)-2H-chromene-3-carboxylic acid (S-1255). 1. Study on structure-activity relationships and …” (J Med Chem, 2002), this text covers IC50 and Ratio for 18 molecules.

Assay [1] addresses T1, Endothelin-1 receptor (Rattus norvegicus, UniProt P26684).
T1 sequence (P26684 whole entry): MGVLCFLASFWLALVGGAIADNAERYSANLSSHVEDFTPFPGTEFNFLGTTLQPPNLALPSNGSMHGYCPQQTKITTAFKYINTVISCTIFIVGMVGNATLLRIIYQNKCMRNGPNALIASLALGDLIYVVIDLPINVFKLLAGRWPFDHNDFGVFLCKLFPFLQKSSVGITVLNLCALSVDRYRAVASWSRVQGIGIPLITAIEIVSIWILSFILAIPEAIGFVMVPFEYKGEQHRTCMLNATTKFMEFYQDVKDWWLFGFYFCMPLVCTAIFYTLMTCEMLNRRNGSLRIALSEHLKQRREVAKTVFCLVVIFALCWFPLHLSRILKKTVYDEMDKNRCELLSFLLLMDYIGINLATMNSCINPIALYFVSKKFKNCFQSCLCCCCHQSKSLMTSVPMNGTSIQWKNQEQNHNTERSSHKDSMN
As to the kind of experiment: Binding affinity for endothelin A receptor by inhibition of [125I]ET1 binding in rat aorta smooth muscle cells. It is filed as tissue-based.

A short description of assay [2]: Ratio of inhibitory concentrations at ET-B receptor relative to that of ET-A receptor.
Assay [3] has as its target T2, Endothelin receptor type B (Sus scrofa, UniProt P35463).
T2 sequence (P35463 whole entry): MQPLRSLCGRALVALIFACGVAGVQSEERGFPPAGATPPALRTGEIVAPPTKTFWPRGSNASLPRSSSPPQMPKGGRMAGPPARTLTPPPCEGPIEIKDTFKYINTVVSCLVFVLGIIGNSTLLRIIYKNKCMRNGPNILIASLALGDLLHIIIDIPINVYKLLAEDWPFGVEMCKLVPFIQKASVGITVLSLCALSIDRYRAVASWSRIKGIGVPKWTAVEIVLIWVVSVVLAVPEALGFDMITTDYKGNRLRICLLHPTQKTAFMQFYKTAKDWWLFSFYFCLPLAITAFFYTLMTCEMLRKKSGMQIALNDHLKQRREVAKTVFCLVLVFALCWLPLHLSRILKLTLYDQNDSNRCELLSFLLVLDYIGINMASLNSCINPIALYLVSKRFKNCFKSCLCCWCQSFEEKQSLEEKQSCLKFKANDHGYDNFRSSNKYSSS
Put plainly: Binding affinity to endothelin B receptor measured by inhibition of [125I]ET-3 binding recombinant pig ET-B receptor expressed in COS-7 cells. It is filed as cell-based. The essentials:
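COS cells transfected with porcine ETB cDNA, in Hank's solution with 20 mM HEPES and protease inhibitors. Stopped by filtration on GF/C filters presoaked in 1% polyethylenimine, washed with 50 mM Tris-HCl pH 7.4, then counted. Nonspecific binding taken with 0.1 μM ET-3.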

The target in assay [4] is T3, Endothelin receptor type B (Homo sapiens, UniProt P24530).
T3 sequence (P24530 whole entry): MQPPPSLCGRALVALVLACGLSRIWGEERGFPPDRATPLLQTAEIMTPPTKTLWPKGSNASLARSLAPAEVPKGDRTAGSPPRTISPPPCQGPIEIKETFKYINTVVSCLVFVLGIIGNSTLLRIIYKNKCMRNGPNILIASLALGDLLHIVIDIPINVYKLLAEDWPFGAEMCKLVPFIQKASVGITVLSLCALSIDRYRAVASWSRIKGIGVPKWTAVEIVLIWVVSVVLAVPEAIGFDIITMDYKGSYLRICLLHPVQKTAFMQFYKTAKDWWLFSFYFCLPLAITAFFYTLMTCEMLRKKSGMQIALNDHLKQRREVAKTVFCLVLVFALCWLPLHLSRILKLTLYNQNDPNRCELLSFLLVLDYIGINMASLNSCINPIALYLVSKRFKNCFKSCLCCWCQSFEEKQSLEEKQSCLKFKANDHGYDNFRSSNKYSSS
Put plainly: Binding affinity at human Endothelin B receptor. The essentials:
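Membranes from CHO cells expressing human ETB receptor were incubated with [125I]ET-3 (25 pM as added) and the test compound at various concentrations for 60 min at 37 °C. Buffer was HEPES (20 mM)-buffered Hank's solution with protease inhibitors. Samples were filtered on PEI-presoaked glass-fibre filters, washed with 50 mM Tris-HCl pH 7.4 and counted. Nonspecific binding was taken with 0.1 µM ET-3.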

Assay [5] addresses T4, Endothelin-1 receptor (Homo sapiens, UniProt P25101).
T4 sequence (P25101 whole entry): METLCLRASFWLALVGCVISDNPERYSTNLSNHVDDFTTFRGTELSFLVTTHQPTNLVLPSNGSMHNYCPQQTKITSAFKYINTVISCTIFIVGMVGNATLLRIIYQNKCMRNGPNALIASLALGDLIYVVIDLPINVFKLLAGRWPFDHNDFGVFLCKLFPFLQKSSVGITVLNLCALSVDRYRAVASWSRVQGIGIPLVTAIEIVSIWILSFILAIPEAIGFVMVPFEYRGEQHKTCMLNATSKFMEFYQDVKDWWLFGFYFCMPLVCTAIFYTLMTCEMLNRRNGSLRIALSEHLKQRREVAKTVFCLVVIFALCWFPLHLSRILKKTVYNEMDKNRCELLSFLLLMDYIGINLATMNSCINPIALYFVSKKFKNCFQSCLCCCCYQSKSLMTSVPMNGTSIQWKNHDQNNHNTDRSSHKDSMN
Put plainly: Binding affinity at human Endothelin A receptor. The essentials: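 Membranes from CHO cells expressing human ETA receptor were incubated with [125I]ET-1 and the test compound at various concentrations for 60 min at 37 °C. Buffer was Hank's solution with 20 mM HEPES and protease inhibitors. Bound ligand was collected on PEI-presoaked glass-fibre filters and washed with 50 mM Tris-HCl pH 7.4, then counted.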

With `COC1=C(C(=O)O)[C@@H](c2ccc3c(c2)OCO3)Oc2ccc(OC(C)C)cc21`, the values for the half-maximal inhibitory concentration (IC50) (on Endothelin-1 receptor [1]; in assay [3]) were 5.2 nM and 3500 nM, respectively. Moreover, in assay [2], the Ratio was 670.
On to `COc1ccc(C2=C(C(=O)O)[C@@H](c3ccc4c(c3)OCO4)Oc3ccc(OC(C)C)cc32)cc1`, for which the half-maximal inhibitory concentration (IC50) came to 200 nM in assay [4], 0.19 nM at Endothelin-1 receptor [1], 0.45 nM at Endothelin-1 receptor [5] and 120 nM in assay [3].
On to `COc1ccc(C2=C(C(=O)O)C(c3ccc4c(c3)OCO4)Oc3ccc(OCc4ccccc4)cc32)cc1` (stereo not given), for which the figures for the half-inhibitory concentration (IC50) (at Endothelin-1 receptor [1]; in assay [3]) were 62 nM and 790 nM, respectively. The Ratio in assay [2] came to 13.
With `CCCCC1=C(C(=O)O)[C@@H](c2ccc3c(c2)OCO3)Oc2ccc(OC(C)C)cc21`, the results for the half-inhibitory concentration (IC50) (at Endothelin-1 receptor [1]; in assay [3]) were 0.42 nM and 400 nM, respectively. Further, in assay [2], the Ratio was 950.
For the molecule `COc1ccc(C2=C(C(=O)O)C(c3ccc4c(c3)OCO4)Oc3ccc(OC(C)CO)cc32)cc1` (stereo not given), the IC50 on Endothelin-1 receptor [1] was found to be 2.8 nM; in assay [3] it was 170 nM. The Ratio in assay [2] is 61.
Take `CCCCOC1=C(C(=O)O)C(c2ccc3c(c2)OCO3)Oc2ccc(OCC)cc21` (stereo not given): the IC50 at Endothelin-1 receptor [1] worked out at 4.2 nM; in assay [3], 1600 nM. In addition, the Ratio in assay [2] turned out to be 380.
As for `CCCOc1ccc2c(c1)C(c1ccc(OC)cc1)=C(C(=O)O)C(c1ccc3c(c1)OCO3)O2` (stereo not given), the half-inhibitory concentration (IC50) on Endothelin-1 receptor [1] came out at 4.4 nM; in assay [3], 220 nM. Besides, the Ratio in assay [2] was 50.
With `COC1=C(C(=O)O)C(c2ccc3c(c2)OCO3)Oc2ccc(OC(C)C)cc21` (stereo not given), the IC50 at Endothelin-1 receptor [1] was 9.1 nM; in assay [3], 6400 nM. In assay [2], the Ratio is 700.
For the molecule `CCCOc1cccc2c1C(c1ccc(OC)cc1)=C(C(=O)O)C(c1ccc3c(c1)OCO3)O2` (stereo not given), the IC50 at Endothelin-1 receptor [1] turned out to be 1200 nM; in assay [3] it was 1800 nM. The Ratio in assay [2] turned out to be 1.5.
On to `CCCCOC1=C(C(=O)O)C(c2ccc3c(c2)OCO3)Oc2ccc(OC)cc21` (stereo not given), for which the IC50 at Endothelin-1 receptor [1] is 250 nM; in assay [3] it was 2300 nM. In addition, in assay [2], the Ratio came to 9.2.
In the case of `COc1ccc(C2=C(C(=O)O)C(c3ccc4c(c3)OCO4)Oc3ccc(OC)cc32)cc1` (stereo not given), the IC50 on Endothelin-1 receptor [1] was found to be 74 nM; in assay [3], 540 nM. Also, the Ratio in assay [2] was determined as 7.3.
In the same order, the values of `CCCCOC1=C(C(=O)O)C(c2ccc3c(c2)OCO3)Oc2ccc(OCCC)cc21` (stereo not given) are 2 nM, 520 nM and 260.
With `CCCCOC1=C(C(=O)O)C(c2ccc3c(c2)OCO3)Oc2ccc(OCCCC)cc21` (stereo not given), the half-inhibitory concentration (IC50) on Endothelin-1 receptor [1] was 3 nM; in assay [3] it was 470 nM. In addition, the Ratio in assay [2] came out at 160.
With `CC(C)Oc1ccc2c(c1)C=C(C(=O)O)[C@@H](c1ccc3c(c1)OCO3)O2`, the IC50 at Endothelin-1 receptor [1] amounted to 240 nM; in assay [3], 52000 nM. For the same molecule, the Ratio in assay [2] is 220.
Consider `CCCCOC1=C(C(=O)O)C(c2ccc3c(c2)OCO3)Oc2ccccc21` (stereo not given), for which the results for the concentration for half-maximal inhibition (IC50) (on Endothelin-1 receptor [1]; in assay [3]) were 66 nM and 4900 nM, respectively. For the same molecule, the Ratio in assay [2] stood at 74.
For the molecule `CC(C)Oc1ccc2c(c1)C=C(C(=O)O)C(c1ccc3c(c1)OCO3)O2` (stereo not given), the IC50 worked out at 330 nM on Endothelin-1 receptor [1] and 52000 nM in assay [3]. Moreover, the Ratio in assay [2] came to 160.
With `COc1ccc(C2=C(C(=O)O)C(c3ccc4c(c3)OCO4)Oc3ccccc32)cc1` (stereo not given), the IC50 was determined as 86 nM on Endothelin-1 receptor [1] and 1400 nM in assay [3]. Further, in assay [2], the Ratio was 16.
As for `CCCCOc1ccc2c(c1)C(c1ccc(OC)cc1)=C(C(=O)O)C(c1ccc3c(c1)OCO3)O2` (stereo not given), the IC50 stood at 17 nM at Endothelin-1 receptor [1] and 130 nM in assay [3]. The Ratio in assay [2] was determined as 7.6.

What is called IC50 is the concentration needed to halve the response being measured.
